According to ChEMBL document CHEMBL1132135, “Potent, orally absorbed glucagon receptor antagonists” (Bioorg Med Chem Lett, 1999):

Experiments:
[1] = Concentration in plasma (portal) following oral dose in rats at 0.25 hr; format: ADME, organism-based; settings: rat
How it was run: (§1)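 Fasted male Sprague-Dawley rats (300-400 g) were gavaged at 3.0 mg/kg, using a 0.3 mg/mL solution in 5% PEG-400/5% Tween-80/90% water at 10 mL/kg. At each time point animals were CO2-anesthetized. Portal vein blood was drawn first, then cardiac puncture at sacrifice. Samples were heparinized, held at 0 °C for up to 2 h, then centrifuged. Plasma proteins were precipitated with acetonitrile and analyzed by LC/MS/MS.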

[2] = Concentration in plasma (portal) following oral dose in rats at 1 hr; format: ADME, organism-based; settings: rat; how it was run: as §1
[3] = Concentration in plasma (portal) following oral dose in rats at 2 hr; format: ADME, organism-based; settings: rat; how it was run: as §1
[4] = Concentration in plasma (systemic) following oral dose in rats at 0.25 hr; format: ADME, organism-based; settings: rat; how it was run: as §1
[5] = Concentration in plasma (systemic) following oral dose in rats at 1 hr; format: ADME, organism-based; settings: rat; how it was run: as §1
[6] = Concentration in plasma (systemic) following oral dose in rats at 2 hr; format: ADME, organism-based; settings: rat; how it was run: as §1
[7] = Concentration in plasma (systemic) following oral dose in mouse at 0.25 hr; format: ADME, organism-based
How it was run: (§2)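 Oral gavage in CD1 mice at 50 mg/kg, vehicle 5% PEG-400/5% Tween-80/90% water, 10 mL/kg. At each time point mice were CO2-anesthetized and bled by cardiac puncture at sacrifice. Samples were heparinized, kept at 0 °C for up to 2 h, then centrifuged to plasma. Plasma proteins were precipitated with acetonitrile and analyzed by HPLC.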

[8] = Concentration in plasma (systemic) following oral dose in mouse at 1 hr; format: ADME, organism-based; how it was run: as §2
[9] = Concentration in plasma (systemic) following oral dose in mouse at 24 hr; format: ADME, organism-based; how it was run: as §2
[10] = Concentration in plasma (systemic) following oral dose in mouse at 2 hr; format: ADME, organism-based; how it was run: as §2
[11] = Concentration in plasma (systemic) following oral dose in mouse at 4 hr; format: ADME, organism-based; how it was run: as §2
[12] = Concentration in plasma (systemic) following oral dose in mouse at 6 hr; format: ADME, organism-based; how it was run: as §2
[13] = target: T1, Glucagon receptor (Mus musculus, UniProt Q61606); assay: Binding affinity towards glucagon receptor determined by reduction in binding of 125 I-glucagon to the murine glucagon receptor (mGLUR) expressed on CHO cells in presence of Mg+2; format: cell-based
How it was run: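 Mg2+ added at 5 mM, a physiological level, to the binding medium. IC50 reported in µM, with the number of determinations noted; where no IC50 was reached, percent inhibition is given at a single tested concentration.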

[14] = target: T1, Glucagon receptor; assay: Binding affinity towards glucagon receptor determined by reduction in binding of [125I]glucagon to the murine glucagon receptor (GGR) expressed on CHO cells in absence of Mg+2; format: cell-based
[15] = target: T2, Glucagon receptor (Homo sapiens, UniProt P47871); assay: biochemical; format: cell-based, CHO
[16] = target: T2, Glucagon receptor; assay: Binding affinity towards glucagon receptor determined by reduction in binding of [125I]glucagon to the human glucagon receptor (GGR) expressed on CHO cells in presence of Mg+2; format: cell-based
How it was run: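 Radioligand binding to the glucagon receptor was run with 5 mM Mg2+ added, described as a physiological concentration.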

[17] = target: Mitogen-activated protein kinase 14 (Homo sapiens, UniProt Q16539); assay: Inhibitory activity against p38-alpha kinase
[18] = Selectivity ratio between the binding value of human glucagon receptor (GGR) with Mg+2 and the value of p38 kinase
[19] = target: T1, Glucagon receptor; assay: Binding affinity towards glucagon receptor determined by reduction in binding of 125 I-glucagon to the murine glucagon receptor (mGLUR) expressed on CHO cells in absence of Mg; format: cell-based
[20] = target: Glucagon receptor (Mus musculus) (UniProt Q61606); assay: Binding affinity towards glucagon receptor determined by reduction in binding of 125 I-glucagon to the murine glucagon receptor (mGLUR) expressed on CHO cells in presence of Mg+2 at 1 uM; format: cell-based
Glucagon receptor (Mus musculus), sequence (Q61606 whole entry): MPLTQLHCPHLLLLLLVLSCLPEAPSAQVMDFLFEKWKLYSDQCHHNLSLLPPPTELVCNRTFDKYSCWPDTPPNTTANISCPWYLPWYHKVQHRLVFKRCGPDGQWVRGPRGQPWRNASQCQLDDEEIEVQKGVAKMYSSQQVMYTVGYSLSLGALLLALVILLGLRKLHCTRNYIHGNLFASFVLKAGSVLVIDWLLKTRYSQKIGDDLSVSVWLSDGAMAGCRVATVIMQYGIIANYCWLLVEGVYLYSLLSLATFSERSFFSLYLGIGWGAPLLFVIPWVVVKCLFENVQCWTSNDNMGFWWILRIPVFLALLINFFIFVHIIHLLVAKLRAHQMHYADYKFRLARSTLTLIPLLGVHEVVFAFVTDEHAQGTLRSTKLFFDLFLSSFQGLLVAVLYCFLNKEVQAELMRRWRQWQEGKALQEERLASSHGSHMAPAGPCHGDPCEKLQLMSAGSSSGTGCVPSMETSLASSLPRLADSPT

T1 sequence (Q61606 whole entry): as above
T2 sequence (P47871 whole entry): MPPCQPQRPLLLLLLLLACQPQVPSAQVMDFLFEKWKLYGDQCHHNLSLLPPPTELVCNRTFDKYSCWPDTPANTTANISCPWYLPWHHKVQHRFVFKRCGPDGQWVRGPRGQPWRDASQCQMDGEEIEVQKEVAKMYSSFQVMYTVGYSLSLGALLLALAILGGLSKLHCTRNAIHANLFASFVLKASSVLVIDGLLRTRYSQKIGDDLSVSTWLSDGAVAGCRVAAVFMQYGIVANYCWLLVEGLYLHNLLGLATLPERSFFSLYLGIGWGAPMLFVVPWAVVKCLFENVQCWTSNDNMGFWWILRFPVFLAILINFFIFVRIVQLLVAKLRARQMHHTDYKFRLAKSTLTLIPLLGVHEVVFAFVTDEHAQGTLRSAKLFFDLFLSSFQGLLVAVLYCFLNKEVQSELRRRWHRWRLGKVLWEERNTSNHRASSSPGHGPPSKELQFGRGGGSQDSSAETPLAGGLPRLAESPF
Mitogen-activated protein kinase 14, sequence (Q16539 whole entry): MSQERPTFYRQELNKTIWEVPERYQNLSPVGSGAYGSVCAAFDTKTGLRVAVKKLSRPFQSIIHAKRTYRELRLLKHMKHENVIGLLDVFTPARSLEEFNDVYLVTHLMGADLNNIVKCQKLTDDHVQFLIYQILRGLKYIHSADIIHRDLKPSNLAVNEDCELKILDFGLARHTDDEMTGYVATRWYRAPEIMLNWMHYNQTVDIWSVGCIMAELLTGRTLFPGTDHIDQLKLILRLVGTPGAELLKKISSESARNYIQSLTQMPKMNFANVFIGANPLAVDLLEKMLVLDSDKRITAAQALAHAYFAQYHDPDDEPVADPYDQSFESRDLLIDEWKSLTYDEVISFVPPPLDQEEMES

concentration at 0.25 h [1] [nM]	concentration at 1 h [2] [nM]	concentration at 2 h [3] [nM]	concentration at 0.25 h [4] [nM]	concentration at 1 h [5] [nM]	concentration at 2 h [6] [nM]	concentration at 0.25 h [7] [nM]	concentration at 1 h [8] [nM]	concentration at 24 h [9] [nM]	concentration at 2 h [10] [nM]	concentration at 4 h [11] [nM]	concentration at 6 h [12] [nM]	IC50 [13] [nM]	IC50 [14] [nM]	IC50 [15] [nM]	IC50 [16] [nM]	IC50 [17] [nM]	Ratio [18]	IC50 [19] [nM]	inhibition [20] [%]	Compound
25	1240	1400	9	590	840	1700	15200	700	11700	16500	13100	250	37	7	170	1440	0.12	–	–	CCCOc1ccc(Br)cc1-c1cc(-c2ccc(Cl)cc2)[nH]c1-c1ccncc1
–	–	–	–	–	–	–	–	–	–	–	–	–	–	150	1700	80	21.2	230	48	Clc1ccc(-c2cc(-c3cccc(Br)c3)c(-c3ccncc3)[nH]2)cc1
